# TAAR1 ag: agonists of human TAAR1 | 0.99% of 360,000 active | activation, % at 3 µM | Q96RJ0 | AID 624467 | CHO RD-HGA16 TAAR1, Fluo-8 calcium fluorescence; vehicle wells 0%, saturating PEA agonist 100%;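 active means activation above the mean activation of all test compounds in the run plus 3 SD, cut at about 38% in these data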
# Target sequence (Q96RJ0 whole entry, looked up): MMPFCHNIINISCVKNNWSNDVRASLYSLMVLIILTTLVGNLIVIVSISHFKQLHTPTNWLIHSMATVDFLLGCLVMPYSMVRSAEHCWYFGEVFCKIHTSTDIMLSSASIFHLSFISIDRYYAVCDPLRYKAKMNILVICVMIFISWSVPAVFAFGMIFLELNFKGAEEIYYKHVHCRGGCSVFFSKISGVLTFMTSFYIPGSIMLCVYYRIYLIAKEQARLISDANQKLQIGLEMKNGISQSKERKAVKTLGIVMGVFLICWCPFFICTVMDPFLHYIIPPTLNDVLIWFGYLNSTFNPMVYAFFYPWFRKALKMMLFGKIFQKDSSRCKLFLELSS
#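 Assay system: CHO-derived RD-HGA16 cells with stable Gα16 and human TAAR1; timing: 17-24 h seeding, 75 min 37 °C dye, 30 min RT; read-out: % activation from peak over basal fluorescence ratio, DMSO-to-PEA scaled; measured by: kinetic Fluo-8 calcium fluorescence; benchmarks: low control DMSO, high control PEA (EC100); doses: 3 µM single concentration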
# OXTR ag: agonists of human oxytocin receptor. CHO-OTR cells, Fluo-8 calcium fluorescence; normalized: DMSO 0%, oxytocin 100%. activation, % at 3 µM. 0.32% of 320,000 active. AID 2435;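 active means activation above the mean of all tested compounds plus 3 SD, cutoff set per screening run, cut at about 20% in these data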;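 further: peak over basal fluorescence ratio from a 100 s FLIPR kinetic read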
# V1R ag counter: activates human V1a receptor in oxytocin agonist counter-screen; P37288; CHO-V1R cells, Fluo-8 calcium fluorescence, agonist mode; 0% DMSO, 100% 3 nM vasopressin; activation, % at 3 µM; 0.25% of 320,000 active; AID 2797;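 active means activation above the mean activation of all tested compounds plus 3 SD, per screening run, cut at about 20% in these data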;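 further: signal is peak over basal fluorescence ratio across a 100 second FLIPR read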
# OXTR potentiator: potentiators of human oxytocin receptor; P30559; CHO-OTR cells, Fluo-8 calcium fluorescence, potentiator mode; 0% = oxytocin EC15, 100% = EC100; activation, % at 3 µM; 0.061% of 320,000 active;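 active means activation above that plate's cutoff, the mean activation of tested compounds plus 3 SD, cut at about 6.6% in these data, passing the limit was not always enough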;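 further: 100% uses oxytocin at 75 nM as the full agonist control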
#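 System: human OTR in CHO cells / Also added: sub-maximal oxytocin, roughly EC15 / Control set: EC15 oxytocin low, 75 nM oxytocin high / Schedule: 6 min compound pre-incubation at room temperature, 100 s kinetic read / Compound: single-point 3.0 µM / Replication: singlicate / Technique: Fluo-8 calcium dye fluorescence / Read-out basis: % activation of max/min ratio relative to oxytocin controls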
# TAAR1 antag: human TAAR1 antagonism. Q96RJ0. CHO RD-HGA16 TAAR1, Fluo-8 calcium fluorescence, antagonist. inhibition, % at 3 µM. 1.5% of 360,000 active. AID 624466;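 active means inhibition above a per-plate cutoff, the mean inhibition of test compounds on that plate plus 3 SD, cut at about 49% in these data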;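 further: 0% = DMSO plus EC80 beta-PEA response and 100% = DMSO alone without agonist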
#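 Material: CHO RD-HGA16 cells bearing hTAAR1; compound dosing: one-point dosing, 3 µM nominal final; schedule: dye loading 75 min at 37 °C, then 30 min room temperature; measured by: calcium fluorescence with Fluo-8; control set: vehicle and agonist controls; replication: n of 1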
# nonsel antag count: counter-screen for TAAR1 antagonists: nonselective antagonists; inhibition, % at 3 µM; shares compounds with TAAR1 antag; 77% of 2,400 active; counterscreen cell line, calcium fluorescence, antagonist mode; in the data active means inhibition above about 22%;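 further: CHO-Ga16 host cells stimulated with ATP at an EC80 level; 0% = agonist EC80 plus vehicle and 100% = vehicle without agonist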
# TAAR1 ant conf: confirmation of human TAAR1 antagonists. inhibition, % at 3 µM. shares compounds with TAAR1 antag. 40% of 2,400 active. TAAR1-expressing cells, fluorescence antagonist read-out; in the data active means inhibition above about 49%;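 further: CHO-Ga16 host cells challenged with agonist PEA near its EC80; 0% = agonist at EC80 plus vehicle and 100% = vehicle with no agonist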
# Ga16 ag counter: nonselective Ga16 agonist in TAAR1 antagonist counter-screen; shares compounds with TAAR1 antag; Ga16-expressing cells, calcium fluorescence, agonist counterscreen; activation, % at 3 µM; 18% of 2,400 active; AID 651953; in the data active means activation above about 12%;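 further: 0% = vehicle wells and 100% = saturating stimulus response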
# TAAR1 ag count: activates human TAAR1 in antagonist counter-screen. 2% of 2,400 active. AID 651955. shares compounds with TAAR1 antag. hTAAR1 cell line, fluorescence activation, agonist mode. activation, % at 3 µM; in the data active means activation above about 37%;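 further: CHO cells stably expressing TAAR1 with calcium dye readout; 0% = DMSO vehicle and 100% = full agonist response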
# Starred values were filed as active, the others as inactive; . = not tested or not shown. An excerpt weighted towards active compounds, which were near 2.3% of everything screened.
SMILES,TAAR1 ag,OXTR ag,V1R ag counter,OXTR potentiator,TAAR1 antag,nonsel antag count,TAAR1 ant conf,Ga16 ag counter,TAAR1 ag count
O=C(Nc1ccccc1)c1cccc(N2C(=O)C3C4CC(C(Br)C4Br)C3C2=O)c1 (stereo not drawn),24,7,7,-10,72*,38*,64*,19*,22
Cc1ccc(NC(=O)/C(C#N)=C/c2cn(CC(=O)NCc3ccco3)c3ccccc23)cc1C,1,2,3,3,-14,.,.,.,.
CN(Cc1cnn(-c2ccccc2)c1)C(=O)c1cccc(S(=O)(=O)N(C)c2ccccc2)c1,3,.,.,.,63*,35*,42,9,4
COc1ccc(/C=N/Nc2nc(-c3ccc(C)cc3)c(NC(C)=O)s2)cc1,0,-2,-1,-4,51*,7,42,1,4
Cc1ccccc1NS(=O)(=O)c1ccc(C(=O)N2CCCCCC2)cc1,21,5,6,-13,-4,.,.,.,.
CCN(CC)CCN1C(=O)C2C(C(=O)Nc3cccc(C)c3)C3C=CC2(O3)C1C(=O)NC1CCCC(C)C1C (stereo not drawn),8,-1,-1,-10,-4,.,.,.,.
O=C(CCc1c[nH]c2ccccc12)Nc1ccc(Nc2cccnc2)cc1,4,.,.,.,29,.,.,.,.
CN(CC(=O)Nc1cccc(F)c1)C(=O)c1cc(-c2ccco2)nc2ccccc12,11,-1,-1,-6,44,.,.,.,.
O=[N+]([O-])c1ccc(/C=N\NS(=O)(=O)c2ccc(F)cc2)o1,2,1,1,-7,-2,.,.,.,.
O=C(O)[C@@H]1CSC2c3ccccc3C(=O)N21 (stereo partly drawn),2,0,1,6,8,.,.,.,.
Cc1nn(C2CCS(=O)(=O)C2)c(C)c1CN(C)C(=O)c1ccc(F)cc1 (stereo not drawn),2,.,.,.,-27,.,.,.,.
CCCCCCn1cc(CN2CC(N(C)CC)CS2(=O)=O)nn1 (stereo not drawn),1,.,.,.,-7,.,.,.,.
CC(C)c1ccc(/C=C2\SC(=S)N(CCC(=O)N3CCCCC3CCO)C2=O)cc1 (stereo not drawn),1,-1,1,-7,36,.,.,.,.
O=C(Nc1ccccc1OC(=O)c1ccc(Cl)cc1)c1ccc(Cl)cc1,0,-2,0,-6,54*,-2,53*,1,9
COc1ccc(CNC(=O)C(c2ccc(C)cc2)N(Cc2cccs2)C(=O)c2ccc3c(c2)OCCO3)cc1 (stereo not drawn),23,2,3,-11,66*,31*,52*,15*,17
O=C(Cc1ccc(Cl)c(Cl)c1)Nc1ccccc1N1CCOCC1,4,0,0,-3,18,.,.,.,.
C=CCOc1ccc(/C=C/C(=O)OCC(=O)NCc2cccs2)cc1,22,3,5,-16,52*,29*,40,9,24
O=C(Nc1ccc(COc2ccccc2)cc1)c1cccc([N+](=O)[O-])c1,28,0,2,-15,60*,28*,68*,11,27
CC1Cc2cc(/C=C3/SC(=S)NC3=O)ccc2O1 (stereo not drawn),-4,-2,1,0,-8,.,.,.,.
COc1ccccc1CNc1nc(NCc2cccs2)nc2ccsc12,35,.,.,.,76*,62*,80*,34*,49*
COc1cc(/C=C(\C#N)c2nc3ccccc3[nH]2)cc(Br)c1OCc1ccccc1,8,-1,0,-9,60*,47*,56*,8,5
COc1ccc(O)c(/C=N/Nc2nc(Nc3ccccc3)nc(-n3nc(C)cc3C)n2)c1,13,-1,-1,-16,59*,37*,47,7,2
CC1(c2ccc(OC(F)F)cc2)NC(=O)N(CC(=O)Nc2ccc(S(N)(=O)=O)cc2)C1=O (stereo not drawn),8,-1,0,-14,-4,.,.,.,.
COc1ccccc1N1CCN(C(=O)c2cccc(S(=O)(=O)N3c4ccccc4CC3C)c2)CC1 (stereo not drawn),11,.,.,.,75*,39*,50*,10,10

# Screening results from PubChem.
